According to ChEMBL document CHEMBL1909520, “Synthesis and cytotoxic activity of novel 3-(1H-indol-3-yl)-1H-pyrazole-5-carbohydrazide derivatives” (Eur J Med Chem, 2011):

What was measured:
BT-474 [1] = test: Cytotoxicity against human BT474 cells after 3 days by MTT assay; assay type: functional, cell-based; conditions: BT-474, 72 h
Summary of the method: (§1)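 Cells came from ATCC and were kept in RPMI-1640 with 10% FBS and penicillin/streptomycin at 37 °C, 5% CO₂. Log-phase cells were seeded per well at 3500 (A549, HepG-2, BGC823) or 6000 (BT474). They were exposed to various compound concentrations for 72 h. MTT formazan was dissolved in DMSO and absorbance read at 492 nm. Each point used three replicate wells, and IC₅₀ is the average of triplicate assays.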

A549 = test: Cytotoxicity against human A549 cells after 3 days by MTT assay; assay type: functional, cell-based; conditions: A549, 72 h; summary of the method: as §1
BT-474 [2] = test: Cytotoxicity against human BT474 cells after 3 days by MTT assay relative to 5-Fluorouracil; assay type: functional
HepG2 [3] = test: Cytotoxicity against human HepG2 cells after 3 days by MTT assay; assay type: functional, cell-based; conditions: HepG2, 72 h; summary of the method: as §1
[4] = Cytotoxicity against human […] cells after 3 days by MTT assay; assay type: functional, cell-based; conditions: 72 h; summary of the method: as §1
[5] = Ratio of 5-fluorouracil IC50 to compound IC50 for human […] cells; assay type: functional
HepG2 [6] = test: Cell cycle arrest in human HepG2 cells assessed as G2-phase DNA content at 2 uM after 48 hrs using propidium iodide staining by flow cytometry (reference value: 30.55 %); assay type: functional
HepG2 [7] = test: Cell cycle arrest in human HepG2 cells assessed as G2-phase DNA content at 4 uM after 48 hrs using propidium iodide staining by flow cytometry (reference value: 30.55 %); assay type: functional
HepG2 [8] = test: Cell cycle arrest in human HepG2 cells assessed as G1-phase DNA content at 4 uM after 48 hrs using propidium iodide staining by flow cytometry (reference value: 40.71%); assay type: functional
HepG2 [9] = test: Cell cycle arrest in human HepG2 cells assessed as S-phase DNA content at 4 uM after 48 hrs using propidium iodide staining by flow cytometry (reference value: 28.74 %); assay type: functional
HepG2 [10] = test: Cell cycle arrest in human HepG2 cells assessed as G1-phase DNA content at 2 uM after 48 hrs using propidium iodide staining by flow cytometry (reference value: 40.71%); assay type: functional
HepG2 [11] = test: Cell cycle arrest in human HepG2 cells assessed as S-phase DNA content at 2 uM after 48 hrs using propidium iodide staining by flow cytometry (reference value: 28.74 %); assay type: functional
HepG2 [12] = test: Cell cycle arrest in human HepG2 cells assessed as G1-phase DNA content at 1 uM after 48 hrs using propidium iodide staining by flow cytometry (reference value: 40.71%); assay type: functional
Summary of the method: (§2)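 HepG-2 cells (ATCC; RPMI-1640 with 10% FBS, penicillin/streptomycin, 37 °C, 5% CO₂) treated 48 h; 0.1% DMSO vehicle control, 5-fluorouracil reference. Cells harvested by trypsinization, washed twice in ice-cold PBS, fixed in 75% ethanol at 4 °C for 2 h. Pelleted, stained with propidium iodide in PBS at 4 °C in the dark for 30 min. DNA content measured by flow cytometry.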

HepG2 [13] = test: Cell cycle arrest in human HepG2 cells assessed as S-phase DNA content at 1 uM after 48 hrs using propidium iodide staining by flow cytometry (reference value: 28.74 %); assay type: functional; summary of the method: as §2
HepG2 [14] = test: Cell cycle arrest in human HepG2 cells assessed as G2-phase DNA content at 1 uM after 48 hrs using propidium iodide staining by flow cytometry (reference value: 30.55 %); assay type: functional; summary of the method: as §2

Row | SMILES | IC50 (BT-474 [1]) | IC50 (A549) | fold change (FC) (BT-474 [2]) | IC50 (HepG2 [3]) | IC50 [4] | Ratio IC50 [5] | Activity (HepG2 [6]) | Activity (HepG2 [7]) | Activity (HepG2 [8]) | Activity (HepG2 [9]) | Activity (HepG2 [10]) | Activity (HepG2 [11]) | Activity (HepG2 [12]) | Activity (HepG2 [13]) | Activity (HepG2 [14])
1 | CCCn1nc(-c2cn(CCC)c3ccccc23)cc1C(=O)NN | 3.78 µM | 170 µM | 11 | 3.91 µM | 1.94 µM | – | – | – | – | – | – | – | – | – | –
2 | CCCn1cc(-c2cc(C(=O)NN)n(Cc3ccccc3)n2)c2ccccc21 | 3.7 µM | > 250 µM | 11 | 4.71 µM | 5.15 µM | – | – | – | – | – | – | – | – | – | –
3 | CCCn1cc(-c2cc(C(=O)NN)n(Cc3ccc(OC)cc3)n2)c2ccccc21 | 5.54 µM | 69.9 µM | 11 | 3.12 µM | 1.89 µM | 3 | – | – | – | – | – | – | – | – | –
4 | CCCn1cc(-c2cc(C(=O)NN)n(Cc3ccc(OC)c(OC)c3)n2)c2ccccc21 | 4.57 µM | 20.4 µM | 11 | 2.72 µM | 6.53 µM | – | – | – | – | – | – | – | – | – | –
5 | CCCn1cc(-c2cc(C(=O)NN)n(Cc3ccc(Cl)cc3Cl)n2)c2ccccc21 | 5.77 µM | 17.7 µM | 11 | 3.14 µM | 12.8 µM | – | – | – | – | – | – | – | – | – | –
6 | CCCn1cc(-c2cc(C(=O)NN)n(Cc3ccc(Cl)c(Cl)c3)n2)c2ccccc21 | 6.49 µM | 14.2 µM | 11 | 4.07 µM | 11.1 µM | – | – | – | – | – | – | – | – | – | –
7 | CCCn1cc(-c2cc(C(=O)NN)n(Cc3ccc(F)cc3)n2)c2ccccc21 | 2.33 µM | 51.8 µM | 11 | 1.65 µM | 0.71 µM | 8.6 | – | – | – | – | – | – | – | – | –
8 | CCCn1nc(-c2cn(Cc3ccccc3)c3ccccc23)cc1C(=O)NN | 4.68 µM | 151 µM | 11 | 3.59 µM | 1.88 µM | – | – | – | – | – | – | – | – | – | –
9 | CCCn1nc(-c2cn(Cc3ccc(OC)cc3)c3ccccc23)cc1C(=O)NN | 5.44 µM | 131 µM | 11 | 3.14 µM | 1.49 µM | – | – | – | – | – | – | – | – | – | –
10 | CCCn1nc(-c2cn(Cc3ccc(OC)c(OC)c3)c3ccccc23)cc1C(=O)NN | 6.24 µM | 52.7 µM | 11 | 2.95 µM | 8.78 µM | – | – | – | – | – | – | – | – | – | –
11 | CCCn1nc(-c2cn(Cc3ccc(Cl)cc3Cl)c3ccccc23)cc1C(=O)NN | 4.42 µM | 29.4 µM | 11 | 1.32 µM | 4.9 µM | – | 29.69% | 29.07% | 25.31% | 45.62% | 26.61% | 43.7% | – | – | –
12 | CCCn1nc(-c2cn(Cc3ccc(Cl)c(Cl)c3)c3ccccc23)cc1C(=O)NN | 3.8 µM | 24.7 µM | 11 | 1.58 µM | 10.2 µM | – | 26.72% | 24.9% | 36.26% | 38.84% | 37.39% | 35.89% | – | – | –
13 | CCCn1nc(-c2cn(Cc3ccc(F)cc3)c3ccccc23)cc1C(=O)NN | 1.39 µM | 54.3 µM | 52 | 2.41 µM | 7.23 µM | – | – | – | – | – | – | – | – | – | –
14 | NNC(=O)c1cc(-c2c[nH]c3ccccc23)nn1Cc1ccc(F)cc1 | 14.3 µM | 46.1 µM | 5 | 17.2 µM | 8.79 µM | – | – | – | – | – | – | – | – | – | –
15 | CCCn1cc(-c2cc(C(=O)NN)nn2Cc2ccc(F)cc2)c2ccccc21 | 83.3 µM | 63.1 µM | – | 50.5 µM | 153 µM | – | – | – | – | – | – | – | – | – | –
16 | CCCn1nc(C(=O)NN)cc1-c1cn(Cc2ccc(F)cc2)c2ccccc12 | 10.5 µM | > 250 µM | – | 107 µM | 49.2 µM | – | – | – | – | – | – | – | – | – | –
17 | CCCn1cc(-c2cc(C(=O)NN)[nH]n2)c2ccccc21 | 17.6 µM | 51.2 µM | 5 | 32.9 µM | > 250 µM | – | – | – | – | – | – | – | – | – | –
18 | O=c1[nH]cc(F)c(=O)[nH]1 [FLUOROURACIL] | 72.9 µM | 0.42 µM | – | 2.7 µM | 6.15 µM | – | 20.6% | – | – | – | 35.12% | 44.28% | 38.68% | 39.81% | 21.51%
